Laboratory results taken from ChEMBL document CHEMBL1165858, “Synthesis and biological evaluation of beta-chloro vinyl chalcones as inhibitors of TNF-alpha and IL-6 with antimicrobial activity” (Eur J Med Chem, 2010).
In brackets after ≈: the same amount, converted by molar mass. Activity calls are given as the source filed them. No cut-off for these calls is given here.

Key:
Staphylococcus aureus = assay: Antibacterial activity against Staphylococcus aureus NCIM 2120 at > 100 […] after 24 hrs by disc diffusion method; format: functional, organism-based
Klebsiella pneumoniae = assay: Antibacterial activity against Klebsiella pneumoniae NCIM 5082 at > 100 […] after 24 hrs by disc diffusion method; format: functional, organism-based
Proteus vulgaris = assay: Antibacterial activity against Proteus vulgaris NCIM 2813 after 24 hrs by disc diffusion method; format: functional; settings: for MIC: Proteus vulgaris, NCIM 2813, 24 h
Method in brief: (§1)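 Paper disc diffusion (6.25 mm Whatman no.1 discs, dry-heat sterilized at 140 °C for 1 h) loaded with compounds at different concentrations in DMSO. Discs were placed in triplicate on nutrient agar seeded with fresh bacterial culture and incubated at 37 °C for 24 h, with solvent and growth controls. Zones of inhibition (mm) and MIC, the concentration completely inhibiting growth, were recorded.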

Aspergillus fumigatus = assay: Antibacterial activity against Aspergillus fumigatus NCIM 902 at > 100 […] after 72 hrs by disc diffusion method; format: functional, organism-based
Aspergillus niger [1] = assay: Antibacterial activity against Aspergillus niger NCIM 545 after 72 hrs by disc diffusion method; format: functional
Method in brief: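 Agar disc diffusion against fungi. Fungi were maintained on potato dextrose agar at (25 ± 2) °C for five days before use. Compounds were dissolved in DMSO (10 mg/mL initial solutions) and loaded on discs placed on freshly seeded plates alongside a solvent control disc. Plates were held at 4 °C for 24 h for diffusion, then incubated at 37 ± 5 °C for 72 h. Zones of inhibition (mm) and MICs were recorded.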

Trichoderma viride = assay: Antibacterial activity against Trichoderma viride TT at > 100 […] after 72 hrs by disc diffusion method; format: functional, organism-based
Candida albicans = assay: Antibacterial activity against Candida albicans NCIM 3100 at > 100 […] after 72 hrs by disc diffusion method; format: functional, organism-based
Penicillium chrysogenum = assay: Antibacterial activity against Penicillium chrysogenum NCIM 707 at > 100 […] after 72 hrs by disc diffusion method; format: functional, organism-based
THP-1 [2] = assay: Antiinflammatory activity in human THP1 cells assessed as inhibition of LPS-induced TNFalpha secretion at 10 uM treated 30 mins before LPS challenge measured after 24 hrs by ELISA relative to control; format: functional
Method in brief: (§2)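 THP-1 cells were grown in RPMI 1640 with 10% FBS and penicillin/streptomycin, then differentiated with PMA. Compound or vehicle (0.5% DMSO) was added for 30 min at 37 °C, followed by LPS (E. coli 0127:B8, final 1 µg/mL). After 24 h at 37 °C in 5% CO2, TNF-α and IL-6 in the supernatants were quantified by ELISA. Values are the mean of n = 2.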

THP-1 [3] = assay: Antiinflammatory activity in human THP1 cells assessed as inhibition of LPS-induced IL-6 secretion at 10 uM treated 30 mins before LPS challenge measured after 24 hrs by ELISA relative to control; format: functional; method in brief: as §2
[4] = Cytotoxicity against […] at 10 uM; format: cell-based
Bacillus subtilis [5] = assay: Antibacterial activity against Bacillus subtilis NCIM 2546 at > 100 […] after 24 hrs by disc diffusion method; format: functional, organism-based
Escherichia coli [6] = assay: Antibacterial activity against Escherichia coli NCIM 2065 at > 100 […] after 24 hrs by disc diffusion method; format: functional, organism-based
Aspergillus niger [7] = assay: Antibacterial activity against Aspergillus niger NCIM 545 at > 100 […] after 72 hrs by disc diffusion method; format: functional, organism-based
Bacillus subtilis [8] = assay: Antibacterial activity against Bacillus subtilis NCIM 2546 after 24 hrs by disc diffusion method; format: functional; method in brief: as §1
Escherichia coli [9] = assay: Antibacterial activity against Escherichia coli NCIM 2065 after 24 hrs by disc diffusion method; format: functional; method in brief: as §1

Row | MIC (Staphylococcus aureus) | MIC (Klebsiella pneumoniae) | MIC (Proteus vulgaris) [µg/mL] | MIC (Aspergillus fumigatus) | MIC (Aspergillus niger [1]; Aspergillus niger, NCIM 545, 72 h) [µg/mL] | MIC (Trichoderma viride) | MIC (Candida albicans) | MIC (Penicillium chrysogenum) | MIC (Bacillus subtilis [5]) | MIC (Escherichia coli [6]) | MIC (Aspergillus niger [7]) | MIC (Escherichia coli [9]; Escherichia coli, NCIM 2065, 24 h) [µg/mL] | Structure (SMILES) | inhibition zone (IZ) (Proteus vulgaris) [mm] | inhibition zone (IZ) (Aspergillus niger [1]) [mm] | inhibition at 10 µM (THP-1 [2]) [%] | inhibition at 10 µM (THP-1 [3]) [%] | Activity [4] | inhibition zone (IZ) (Bacillus subtilis [8]) [mm] | inhibition zone (IZ) (Escherichia coli [9]) [mm]
1 | inactive | inactive | 50 (≈ 133 µM) | inactive | 50 (≈ 133 µM) | inactive | inactive | inactive | inactive | inactive | – | – | COc1ccc(/C(Cl)=C/C=C/C(=O)c2c(O)cc(OC)cc2OC)cc1 | 17 | 16 | 18 | 78 | Non-toxic | – | –
2 | inactive | inactive | 25 (≈ 65.9 µM) | inactive | – | inactive | inactive | inactive | – | – | inactive | 50 (≈ 132 µM) | COc1cc(O)c(C(=O)/C=C/C=C(\Cl)c2cccc(Cl)c2)c(OC)c1 | 18 | – | 0 | 31 | Non-toxic | 12 | 16
